For series [1], the species on record is Sus scrofa. Put plainly: In vitro inhibition of [14C]-aminopyrine accumulation was determined in gastric vesicles of pig with outside vesicle pH 7. To be noted: Stomach.
Series [2] has as its system Rattus norvegicus. Put plainly: In vivo inhibition of rat gastric secretion was determined at a dose of 10 uM/kg. Format: functional, Stomach. An outline of the steps: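 Pentagastrin-stimulated lumen-perfused rats given a single iv bolus of 10 μmol/kg. Acid output measured in the gastric perfusate. Percent inhibition taken at peak inhibition relative to the secretory plateau immediately before dosing; mean of four rats ± SEM.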

Series [3] relates to Rattus norvegicus. In words: In vivo antisecretory activity was determined for inhibition of gastric secretion in rat. To be noted: Stomach. In kind it is functional. An outline of the steps:
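Lumen-perfused rat stimulated with pentagastrin; compound given as iv bolus; acid output measured in gastric perfusate. Percent inhibition taken at peak inhibition versus secretory plateau just before dosing.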

For series [4], the system named is Rattus norvegicus. Put plainly: In vivo antisecretory activity was determined for inhibition of gastric secretion in rat; rats died at doses giving less than 50% inhibition. Format: organism-based, Stomach.
The nature of series [5]: pKa value was determined. Format: physicochemical.

In series [1], `Cc1ccccc1N1CCc2c(C)nc3c(C)cccc3c21` displayed an IC50 of 28 nM. In series [2], this molecule yielded an Inhibition of 43%.

On to `Cc1ccccc1-n1nnc2cnc3ccccc3c21`, for which the IC50 in series [1] was > 30000 nM. For the molecule `COc1ccc(N2CCc3c(C)nc4ccccc4c32)c(C)c1`, half-maximal inhibition in series [1] (IC50) required 26 nM. The Inhibition in series [2] was 51%. In series [2], `COc1ccc(N2CCc3c(C)nc4c(OC)cccc4c32)c(C)c1` returned an Inhibition of 45%.

`COc1ccc2[nH]c([S+]([O-])Cc3ncc(C)c(OC)c3C)nc2c1` (centres undefined) [OMEPRAZOLE] returned an ED50 in series [3] of 0.45 µmol/kg. As to `Cc1nc2c(OCc3ccccc3)cccn2c1CC#N`, it took a dose of 0.31 µmol/kg to reach the 50% effect level in series [3] (ED50). This molecule also had an IC50 in series [1] of 13 nM. For the molecule `COc1cccc2c3c(c(C)nc12)CCN3c1ccccc1`, in series [4], the ED50 entry is reported as “Toxic”. Further, 84 nM corresponded to half-maximal inhibition in series [1] (IC50). Further, the Inhibition in series [2] was 17%.

For `Cc1ccccc1N1CCc2c1c1ccccc1[n+]([O-])c2C`, the Inhibition in series [2] turned out to be 40%. For the molecule `COc1cccc2c3c(c(C)nc12)CCN3c1ccccc1C`, in series [3], the ED50 came to 19.8 µmol/kg. The pKa in series [5] is 9.5. The IC50 in series [1] was found to be 36 nM. As to `Cc1cccc(C)c1N1CCc2c(C)nc3ccccc3c21`, the Inhibition in series [2] is listed as 18%. In series [1], `COc1cccc2c3c(cnc12)CCCN3c1ccccc1C` returned an IC50 of 110 nM. Moreover, the Inhibition in series [2] turned out to be 21%. `COc1ccccc1N1CCc2c(C)nc3c(OC)cccc3c21`: the ED50 result in series [4] was “Toxic”. Also, the IC50 in series [1] was 230 nM. Molecule `COc1cccc2c1nc(C)c1ccn(-c3ccccc3C)c12` displayed an ED50 in series [3] of 7.1 µmol/kg. Also, the pKa in series [5] turned out to be 7.4. This molecule displayed an IC50 in series [1] of 34 nM. Further, the Inhibition in series [2] came out at 48%. For `Cc1ccccc1-n1cnc2cnc3ccccc3c21`, the midpoint of inhibition in series [1], the IC50, lay at 2230 nM. The molecule `Cc1cc(O)ccc1N1CCc2c(C)nc3ccccc3c21` showed an Inhibition in series [2] of 41%. For `COc1cccc2c3c(c(C)nc12)CCN3Cc1ccccc1`, the ED50 entry in series [4] is on record as “Toxic”. Besides, in series [1], the IC50 is 1600 nM. For the same molecule, the Inhibition in series [2] came to 0%.

In the case of `Cc1ccccc1-n1c(S)nc2cnc3ccccc3c21`, in series [1], the IC50 was > 30000 nM. `Cc1ccccc1N1CCc2c(C)nc3c(F)cccc3c21`: in series [2], the Inhibition came to 26%. As to `Cc1ccccc1N1CCc2c(C)nc3ccccc3c21`, in series [1], the IC50 was determined as 28 nM. Moreover, the Inhibition in series [2] was found to be 42%. For the molecule `COc1cccc2c3c(c(C)[n+](C)c12)CCN3c1ccccc1C`, the IC50 in series [1] stood at 2400 nM. In turn, `Cc1ccccc1N1CCc2c(C)nc3c(O)cccc3c21` displayed an IC50 in series [1] of 61 nM. Moreover, the Inhibition in series [2] turned out to be 23%. In series [3], `CCOC(=O)c1cnc2c(OC)cccc2c1Nc1ccccc1C` returned a median effective dose (ED50) of 8.2 µmol/kg. This molecule also yielded an IC50 in series [1] of 37 nM.

Source of the values: ChEMBL document CHEMBL1125040, “Reversible inhibitors of the gastric (H+/K+)-ATPase. 1. 1-Aryl-4-methylpyrrolo[3,2-c]quinolines as conformationally restrained analogues of 4-(arylamino)quinolines” (J Med Chem, 1990).
